In ChEMBL document CHEMBL1126762, “Synthesis and anaerobic activity of novel 1-carba-1-dethiacephalosporins” (J Med Chem, 1993):
Converted amounts (≈) assume the structure as drawn.

How the values were obtained:
[1] = tested on: Eikenella corrodens; experiment: Antibacterial activity against anaerobic Bacteroides corrodens 1874; assay type: functional
Method in brief: (§1)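 MIC by agar dilution following the NCCLS M11-A2 (2nd ed.) procedure for antimicrobial testing of anaerobic bacteria.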

[2] = tested on: Phocaeicola vulgatus; experiment: Antibacterial activity against anaerobic Bacteroides vulgatus 1211; assay type: functional; method in brief: as §1
[3] = tested on: Bacteroides thetaiotaomicron; experiment: Antibacterial activity against anaerobic Bacteroides thetaiotaomicron 1438; assay type: functional; method in brief: as §1
[4] = tested on: Prevotella melaninogenica; experiment: Antibacterial activity against anaerobic Bacteroides melaninogenicus 1856/28; assay type: functional; method in brief: as §1
[5] = tested on: Prevotella melaninogenica; experiment: Antibacterial activity against anaerobic Bacteroides melaninogenicus 2736; assay type: functional; method in brief: as §1
[6] = tested on: Bacteroides fragilis; experiment: Antibacterial activity against anaerobic Bacteroides fragilis 111; assay type: functional; method in brief: as §1
[7] = tested on: Bacteroides fragilis; experiment: Antibacterial activity against anaerobic Bacteroides fragilis 1877; assay type: functional; method in brief: as §1
[8] = tested on: Bacteroides fragilis; experiment: Antibacterial activity against anaerobic Bacteroides fragilis 1936B; assay type: functional; method in brief: as §1
[9] = tested on: Clostridioides difficile; experiment: Antibacterial activity against anaerobic Clostridium difficile 2994 strain; assay type: functional; method in brief: as §1
[10] = tested on: Clostridium perfringens; experiment: Antibacterial activity against anaerobic Clostridium perfringens 81; assay type: functional
Method in brief: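 Agar dilution MIC following NCCLS document M11-A2 (Vol. 10, no. 15), the method for antimicrobial testing of anaerobic bacteria; value reported as minimum inhibitory concentration.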

[11] = tested on: Clostridium septicum; experiment: Antibacterial activity against anaerobic Clostridium septicum 1128; assay type: functional; method in brief: as §1
[12] = tested on: Escherichia coli; experiment: Antibacterial activity against aerobic Escherichia coli EC14; assay type: functional
Method in brief: (§2)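 MIC by agar dilution following the NCCLS M7-A2 (2nd ed.) procedure for bacteria that grow aerobically.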

[13] = Antibacterial activity against anaerobic Eubacterium aerofaciens 1235; assay type: functional; conditions: Collinsella aerofaciens; method in brief: as §1
[14] = tested on: Klebsiella aerogenes; experiment: Antibacterial activity against aerobic Enterobacter aerogenes C32; assay type: functional; method in brief: as §2
[15] = Antibacterial activity against anaerobic Fusobacterium symbiosum 1470; assay type: functional, fusobacterium symbosium; method in brief: as §1
[16] = tested on: Fusobacterium necrophorum; experiment: Antibacterial activity against anaerobic Fusobacterium necrophorum 6054A; assay type: functional; method in brief: as §1
[17] = tested on: Haemophilus influenzae; experiment: Antibacterial activity against aerobic Haemophilus influenzae RES 76; assay type: functional; method in brief: as §2
[18] = tested on: Klebsiella pneumoniae; experiment: Antibacterial activity against aerobic Klebsiella pneumoniae X26; assay type: functional; method in brief: as §2
[19] = tested on: Peptostreptococcus anaerobius; experiment: Antibacterial activity against anaerobic Peptostreptococcus anaerobius 1451; assay type: functional; method in brief: as §1
[20] = Antibacterial activity against anaerobic Peptostreptococcus intermedius 1264; assay type: functional; method in brief: as §1
[21] = tested on: Pseudomonas aeruginosa; experiment: Antibacterial activity against aerobic Pseudomonas aeruginosa X239 strain; assay type: functional; method in brief: as §2
[22] = Antibacterial activity against anaerobic Peptococcus asaccharolyticus 1302; assay type: functional; conditions: Peptoniphilus asaccharolyticus; method in brief: as §1
[23] = tested on: Anaerococcus prevotii; experiment: Antibacterial activity against anaerobic Peptococcus prevoti 1281; assay type: functional; method in brief: as §1
[24] = tested on: Cutibacterium acnes; experiment: Antibacterial activity against anaerobic Propionibacterium acnes 79; assay type: functional; method in brief: as §1
[25] = tested on: Staphylococcus epidermidis; experiment: Antibacterial activity against aerobic Staphylococcus epidermidis 222; assay type: functional; method in brief: as §2
[26] = tested on: Streptococcus pneumoniae; experiment: Antibacterial activity against aerobic Streptococcus pneumoniae PARK; assay type: functional; method in brief: as §2
[27] = tested on: Staphylococcus aureus; experiment: Antibacterial activity against aerobic Staphylococcus aureus X1.1 strain; assay type: functional; method in brief: as §2

Compound	MIC [1] [µg/mL]	MIC [2] [µg/mL]	MIC [3] [µg/mL]	MIC [4] [µg/mL]	MIC [5] [µg/mL]	MIC [6] [µg/mL]	MIC [7] [µg/mL]	MIC [8] [µg/mL]	MIC [9] [µg/mL]	MIC [10] [µg/mL]	MIC [11] [µg/mL]	MIC [12] [µg/mL]	MIC [13] [µg/mL]	MIC [14] [µg/mL]	MIC [15] [µg/mL]	MIC [16] [µg/mL]	MIC [17] [µg/mL]	MIC [18] [µg/mL]	MIC [19] [µg/mL]	MIC [20] [µg/mL]	further results
CO[C@@]1(NC(=O)C2SC(=C(C(N)=O)C(=O)O)S2)C(=O)N2C(C(=O)O)=C(CSc3nnnn3C)CS[C@@H]21 (stereo partly specified) [CEFOTETAN]	8 (≈ 13.9 µM)	4 (≈ 6.95 µM)	1 (≈ 1.74 µM)	128 (≈ 222 µM)	128 (≈ 222 µM)	8 (≈ 13.9 µM)	8 (≈ 13.9 µM)	8 (≈ 13.9 µM)	16 (≈ 27.8 µM)	1 (≈ 1.74 µM)	4 (≈ 6.95 µM)	0.125 (≈ 0.217 µM)	4 (≈ 6.95 µM)	8 (≈ 13.9 µM)	128 (≈ 222 µM)	> 128	1 (≈ 1.74 µM)	0.125 (≈ 0.217 µM)	128 (≈ 222 µM)	8 (≈ 13.9 µM)	MIC [21]: > 128 µg/mL; MIC [22]: 1 µg/mL (≈ 1.74 µM); MIC [23]: 8 µg/mL (≈ 13.9 µM); MIC [24]: 1 µg/mL (≈ 1.74 µM); MIC [25]: 16 µg/mL (≈ 27.8 µM); MIC [26]: 4 µg/mL (≈ 6.95 µM); MIC [27]: 8 µg/mL (≈ 13.9 µM)
CO/N=C(\C(=O)N[C@@H]1C(=O)N2C(C(=O)O)=C(Sc3ncc([N+](=O)[O-])s3)CC[C@H]12)c1csc(N)n1	8 (≈ 15.2 µM)	2 (≈ 3.81 µM)	≤ 0.5	4 (≈ 7.61 µM)	4 (≈ 7.61 µM)	8 (≈ 15.2 µM)	2 (≈ 3.81 µM)	4 (≈ 7.61 µM)	2 (≈ 3.81 µM)	2 (≈ 3.81 µM)	≤ 0.5	0.5 (≈ 0.951 µM)	8 (≈ 15.2 µM)	2 (≈ 3.81 µM)	1 (≈ 1.9 µM)	≤ 0.5	0.06 (≈ 0.114 µM)	0.125 (≈ 0.238 µM)	≤ 0.5	≤ 0.5	MIC [21]: > 128 µg/mL; MIC [22]: ≤ 0.5 µg/mL; MIC [23]: ≤ 0.5 µg/mL; MIC [24]: ≤ 0.5 µg/mL; MIC [25]: 0.5 µg/mL (≈ 0.951 µM); MIC [26]: 0.008 µg/mL (≈ 0.0152 µM); MIC [27]: 0.125 µg/mL (≈ 0.238 µM)
CO/N=C(\C(=O)N[C@@H]1C(=O)N2C(C(=O)O)=C(Sc3ncc(C(F)(F)F)s3)CC[C@H]12)c1csc(N)n1	128 (≈ 233 µM)	8 (≈ 14.6 µM)	4 (≈ 7.29 µM)	0.125 (≈ 0.228 µM)	32 (≈ 58.3 µM)	128 (≈ 233 µM)	4 (≈ 7.29 µM)	128 (≈ 233 µM)	0.06 (≈ 0.109 µM)	0.06 (≈ 0.109 µM)	0.5 (≈ 0.911 µM)	0.25 (≈ 0.456 µM)	16 (≈ 29.2 µM)	0.5 (≈ 0.911 µM)	2 (≈ 3.65 µM)	0.25 (≈ 0.456 µM)	0.06 (≈ 0.109 µM)	0.03 (≈ 0.0547 µM)	0.5 (≈ 0.911 µM)	0.015 (≈ 0.0273 µM)	MIC [21]: 128 µg/mL (≈ 233 µM); MIC [22]: 0.125 µg/mL (≈ 0.228 µM); MIC [23]: 0.5 µg/mL (≈ 0.911 µM); MIC [24]: 0.008 µg/mL (≈ 0.0146 µM); MIC [25]: 1 µg/mL (≈ 1.82 µM); MIC [26]: 0.008 µg/mL (≈ 0.0146 µM); MIC [27]: 0.25 µg/mL (≈ 0.456 µM)
